Experimental data from different studies.
Target: Ephrin type-A receptor 8 (EPHA8, Homo sapiens, UniProt P29322)
Residues used in one study (P29322 28-1005): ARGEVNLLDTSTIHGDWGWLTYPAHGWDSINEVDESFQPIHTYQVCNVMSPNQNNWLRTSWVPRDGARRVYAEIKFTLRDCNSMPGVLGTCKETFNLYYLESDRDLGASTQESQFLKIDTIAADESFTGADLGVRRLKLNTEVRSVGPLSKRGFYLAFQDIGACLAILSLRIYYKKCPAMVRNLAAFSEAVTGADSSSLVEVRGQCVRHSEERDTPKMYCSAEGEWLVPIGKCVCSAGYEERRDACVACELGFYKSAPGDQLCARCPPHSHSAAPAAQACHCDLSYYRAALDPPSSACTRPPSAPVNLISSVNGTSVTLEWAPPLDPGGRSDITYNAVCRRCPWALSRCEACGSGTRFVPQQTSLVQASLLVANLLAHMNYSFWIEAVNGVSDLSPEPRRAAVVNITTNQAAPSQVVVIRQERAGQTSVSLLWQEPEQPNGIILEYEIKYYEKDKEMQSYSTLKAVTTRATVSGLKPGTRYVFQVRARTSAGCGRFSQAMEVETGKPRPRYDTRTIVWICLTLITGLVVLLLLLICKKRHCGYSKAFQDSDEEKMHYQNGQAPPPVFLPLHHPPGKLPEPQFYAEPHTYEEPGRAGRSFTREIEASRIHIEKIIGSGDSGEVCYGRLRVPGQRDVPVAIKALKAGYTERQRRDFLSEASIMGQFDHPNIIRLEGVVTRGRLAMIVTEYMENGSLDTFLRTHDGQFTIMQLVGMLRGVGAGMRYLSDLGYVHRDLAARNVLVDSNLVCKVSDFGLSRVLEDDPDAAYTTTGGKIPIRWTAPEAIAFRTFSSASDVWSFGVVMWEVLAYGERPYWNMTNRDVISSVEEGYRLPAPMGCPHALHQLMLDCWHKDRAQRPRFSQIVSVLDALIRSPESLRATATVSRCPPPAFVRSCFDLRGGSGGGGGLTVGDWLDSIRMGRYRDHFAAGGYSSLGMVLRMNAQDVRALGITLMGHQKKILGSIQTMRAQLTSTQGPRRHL

SMILES | assay | conditions | remaining binding
CCOC(=O)c1cc2cc(-c3cc(C(=O)NCc4ccc(C(=O)O)cc4)nn3C)ccc2[nH]1 | cell-free assay, competition with immobilised ligand | 0.1 µM | 100%
O=C(c1ccc(Nc2ncc(Cl)c(-c3ccc(Cl)s3)n2)cc1)N1CCC(N2CCCC2)CC1 | binding, competition with immobilised ligand | 1 µM | 91%
c1cncc(-c2cccc(Nc3nccc(NC4CCCCC4)n3)c2)c1 | binding, competition with immobilised ligand | 10 µM | 100%
O=c1nc(-c2ccccn2)sc2ccccc12 | cell-free assay, competition with immobilised ligand | 1 µM | 78%
COc1cnc(Nc2cccc(S(N)(=O)=O)c2)nc1N1CCN(c2ccccc2)CC1 | binding, competition with immobilised ligand | 1 µM | 96%
O=C(NCCCN1CCOCC1)c1ccc(Nc2nccc(-c3cc4ccccc4s3)n2)cc1 | binding, competition with immobilised ligand | 1 µM | 96%
COc1ccnn2ncc(-c3ccnc(N(C)C)n3)c12 | binding | 1 µM | 100%
C=CC(=O)N1CCC(C(=O)NCC(=O)N2CCN(c3nc(-c4cnc(N)nc4C(F)F)nc(N4CCOCC4)n3)CC2)CC1 | binding, competition with immobilised ligand | 1 µM | 100%
Cc1nc(C2CCN(C(=O)c3ccc(OC(F)(F)F)cc3N)CC2)c2ncc(N3CCN(C)CC3)cc2n1 | cell-free assay, competition with immobilised ligand | 1 µM | 98%
CNC(=O)[C@@H]1CC[C@@H](n2c(-c3ccc4cnccc4c3)nc3ccc(C(=O)NCc4cccc(C(N)=O)c4)cc32)C1 | binding, competition with immobilised ligand | 1 µM | 91%
N[C@@H]1CCN(c2nccc(-c3cnn4ncccc34)n2)C1 | binding | 1 µM | 100%
O=C(NCCCN1CCOCC1)c1ccc(Nc2ncc(Cl)c(-c3ccc(Cl)s3)n2)cc1 | binding, competition with immobilised ligand | 1 µM | 95%
C[C@@H](c1ccc(-n2cnc3c(N)ncnc32)cc1)N1CCc2nn(C)c(Cc3ccccc3)c2C1=O | binding, competition with immobilised ligand | 0.1 µM | 63%
NS(=O)(=O)c1cc(NC(=O)C2(c3ccccc3Cl)CC2)ccc1Oc1cccc(Cl)c1 | cell-free assay, competition with immobilised ligand | 1 µM | 80%
CC1CCCN1c1nccc(-c2cnn3ncccc23)n1 (centres unmarked) | binding | 1 µM | 100%
CC1=C(C#N)C(c2ccc3c(c2)c(NC(=O)c2ccccc2C)nn3C)C(C#N)=C(C)N1 | cell-free assay, competition with immobilised ligand | 1 µM | 100%
CN(C)c1nccc(-c2cnc3ncccn23)n1 | binding | 1 µM | 79%
O=C(NCC1CCOCC1)c1n[nH]cc1NC(=O)c1c(F)cccc1F | binding, competition with immobilised ligand | 1 µM | 100%
C[C@@H]1CN(c2cc(-c3n[nH]c4ccc(OC5(C)CC5)cc34)ncn2)C[C@H](C)O1 | cell-free assay, competition with immobilised ligand | 0.1 µM | 82%
F[C@@H]1CCN(c2nccc(-c3cnn4ncccc34)n2)C1 | binding | 1 µM | 92%
